Laboratory results reported in publication PMC3263826 (ACS medicinal chemistry letters, 2011).

What was measured:
human MAO B = target: T1, human MAO B (Homo sapiens, UniProt P27338); test: Inhibition of purified recombinant human MAO B; assay type: biochemical; settings: for inhibition pattern with MAO B: species not given
T1 sequence (P27338 1-520): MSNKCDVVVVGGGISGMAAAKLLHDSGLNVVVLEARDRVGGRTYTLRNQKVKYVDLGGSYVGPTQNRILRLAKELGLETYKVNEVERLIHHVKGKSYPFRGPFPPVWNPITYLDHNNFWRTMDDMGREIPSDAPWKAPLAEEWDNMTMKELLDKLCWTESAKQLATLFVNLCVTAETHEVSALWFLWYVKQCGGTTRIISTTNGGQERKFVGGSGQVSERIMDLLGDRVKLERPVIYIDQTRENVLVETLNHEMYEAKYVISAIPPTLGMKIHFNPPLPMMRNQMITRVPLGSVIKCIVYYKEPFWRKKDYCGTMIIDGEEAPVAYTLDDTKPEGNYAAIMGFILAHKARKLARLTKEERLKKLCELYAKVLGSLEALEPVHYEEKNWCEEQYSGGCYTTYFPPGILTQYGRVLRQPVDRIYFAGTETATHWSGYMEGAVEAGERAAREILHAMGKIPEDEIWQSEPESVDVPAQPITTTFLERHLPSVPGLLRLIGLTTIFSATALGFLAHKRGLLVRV

[1] = tested on: MPTP-mouse model for Parkinson's disease; settings: cited from earlier work
[2] = cited from earlier work
[3] = target: human histone demethylase LSD1 (Homo sapiens, UniProt O60341); test: Inhibition of human histone demethylase LSD1; assay type: biochemical; settings: concentrations up to 100 μM
Procedure, shortened: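 Enzyme is recombinant human LSD1 purified as a complex with CoREST. Test compound was assayed at concentrations up to 100 μM.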

human MAO A = target: T2, human MAO A (Homo sapiens, UniProt P21397); test: Inhibition of purified recombinant human MAO A; assay type: biochemical; settings: for inhibition pattern with MAO A: species not given
T2 sequence (P21397 1-527): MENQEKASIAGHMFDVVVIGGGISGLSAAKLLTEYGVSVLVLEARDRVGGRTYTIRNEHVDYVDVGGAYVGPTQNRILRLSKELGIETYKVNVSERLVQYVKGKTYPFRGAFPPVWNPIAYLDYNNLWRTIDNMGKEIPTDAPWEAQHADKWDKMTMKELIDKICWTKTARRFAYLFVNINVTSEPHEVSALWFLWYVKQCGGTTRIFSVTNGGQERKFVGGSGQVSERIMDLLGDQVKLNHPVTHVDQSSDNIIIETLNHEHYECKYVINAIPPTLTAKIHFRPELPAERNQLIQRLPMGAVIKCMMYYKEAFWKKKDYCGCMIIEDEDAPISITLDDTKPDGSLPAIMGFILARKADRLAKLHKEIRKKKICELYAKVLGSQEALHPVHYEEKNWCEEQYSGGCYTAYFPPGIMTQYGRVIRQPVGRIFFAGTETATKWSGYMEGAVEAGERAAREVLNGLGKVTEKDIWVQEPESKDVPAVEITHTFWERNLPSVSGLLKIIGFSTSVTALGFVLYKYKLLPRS

rat MAO A = target: T3, rat MAO A (Rattus norvegicus, UniProt P21396); test: Inhibition of purified recombinant rat MAO A; assay type: biochemical; settings: accessible concentration range (~100 μM)
T3 sequence (P21396 1-526): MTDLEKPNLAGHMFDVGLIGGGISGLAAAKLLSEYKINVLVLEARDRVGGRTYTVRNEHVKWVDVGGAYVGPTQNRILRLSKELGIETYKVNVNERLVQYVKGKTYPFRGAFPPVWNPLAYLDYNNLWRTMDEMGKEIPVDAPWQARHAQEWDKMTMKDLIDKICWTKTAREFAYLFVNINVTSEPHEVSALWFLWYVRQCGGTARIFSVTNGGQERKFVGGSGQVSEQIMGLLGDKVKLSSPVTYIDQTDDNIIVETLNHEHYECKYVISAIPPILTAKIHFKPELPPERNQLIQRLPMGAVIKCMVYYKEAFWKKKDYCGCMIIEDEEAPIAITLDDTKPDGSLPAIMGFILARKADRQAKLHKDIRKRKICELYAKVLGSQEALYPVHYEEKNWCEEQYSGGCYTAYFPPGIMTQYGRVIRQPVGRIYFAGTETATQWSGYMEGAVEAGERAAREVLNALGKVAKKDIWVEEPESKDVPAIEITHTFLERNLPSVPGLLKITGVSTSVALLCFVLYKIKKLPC

CCc1ccc(CCOc2ccc(CC3SC(=O)NC3=O)cc2)nc1 (centres unmarked) [Pioglitazone, pioglitazone]
inhibition pattern with MAO B (human MAO B): competitively | neuroprotection in MPTP-mouse model [1]: effective neuroprotectant | brain (therapeutic neuroprotective) concentration ([2]; monkey, in vivo): ~ 0.14 μM | plasma concentration ([2]; monkeys with induced symptoms characteristic of Parkinson's disease): ~ 4.9 μM | inhibition of LSD1 [3]: No inhibition | inhibitory activity against human MAO A (human MAO A; accessible concentration range (~100 μM)): does not exhibit any inhibitory activity | inhibitory activity against rat MAO A (rat MAO A): does not exhibit any inhibitory activity

CN(CCOc1ccc(CC2SC(=O)NC2=O)cc1)c1ccccn1 (centres unmarked) [Rosiglitazone, rosiglitazone]
inhibition pattern with MAO B (human MAO B): competitively | substrate of MAO B (human MAO B; time course of hours): very slow substrate | inhibition of LSD1 [3]: No inhibition | inhibition pattern with MAO A (human MAO A): competitively | substrate of MAO A (human MAO A; time course of hours): very slow substrate

Cc1c(C)c2c(c(C)c1O)CCC(C)(COc1ccc(CC3SC(=O)NC3=O)cc1)O2 (centres unmarked) [Troglitazone, troglitazone]
inhibition pattern with MAO B (human MAO B): non-competitive | inhibition pattern with MAO A (human MAO A): non-competitive
